The values below come from ChEMBL document CHEMBL4265978, “In search of constrained FTY720 and phytosphingosine analogs as dual acting anticancer agents targeting metabolic and epigenetic pathways” (Eur J Med Chem, 2018).

Each structure is given as a SMILES string. Calls of active or inactive are those of the source. No cut-off for these calls is given here.

Test [1] has as its target T1, Histone deacetylase (Mus musculus) (UniProt Q8VH37+Q9Z2V6+Q9Z2V5+O09106+Q8C2B3+P70288+O88895+Q91WA3+Q99N13+Q6NZM9+Q6P3E7). The test is described as follows: Inhibition of HDAC in mouse FL5.12 cells assessed as increase in histone H3 acetylation at 10 uM after 6 hrs by Western blot analysis. It counts as cell-based. The procedure, abridged:
(§1)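 Histones acid-extracted in 0.2 N HCl overnight at 4°C; protein measured by BCA. Samples run on 4-12% gels and transferred to nitrocellulose, blocked in 5% BSA. Probed overnight at 4°C for acetyl-H3K9, H3K18, H4K5, H4K8 and total H3/H4, then with IRDye secondaries; infrared imaging.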
On the technique in general: A western blot detects proteins with antibodies after separation by electrophoresis.

For test [2], the target named is T1, Histone deacetylase (Mus musculus). Kind of test: Inhibition of HDAC in MEF assessed as increase in histone H3 acetylation at 10 to 20 uM after 6 hrs by Western blot analysis. Type of test: cell-based. The procedure, abridged:
as §1

The target is the same in test [3]. Kind of test: Inhibition of HDAC in MEF assessed as increase in histone H3K9 acetylation at 5 uM after 6 hrs by Western blot analysis. Type of test: cell-based. The essentials: as §1
Test [4] shares this target. Kind of test: Inhibition of HDAC in MEF assessed as increase in histone H3K18 acetylation at 5 uM after 6 hrs by Western blot analysis. Type of test: cell-based. The procedure, abridged: as §1
For test [5] the target is unchanged. The test is described as follows: Inhibition of HDAC in MEF assessed as increase in histone H3 acetylation at 5 uM after 6 hrs by Western blot analysis. It counts as cell-based. The essentials:
as §1

For test [6] the target is unchanged. Kind of test: Inhibition of HDAC in MEF assessed as increase in histone H4K5 acetylation at 5 uM after 6 hrs by Western blot analysis. Type of test: cell-based. The essentials:
as §1

Test [7] shares this target. The test is described as follows: Inhibition of HDAC in MEF assessed as increase in histone H4K8 acetylation at 5 uM after 6 hrs by Western blot analysis. Type of test: cell-based. The essentials:
as §1

Test [8] shares this target. Kind of test: Inhibition of HDAC in MEF assessed as increase in histone H4 acetylation at 5 uM after 6 hrs by Western blot analysis. It counts as cell-based. The procedure, abridged: as §1
The target is the same in test [9]. The test is described as follows: Inhibition of HDAC in MEF assessed as increase in histone H3K9 acetylation at 6.1 uM after 24 hrs by Western blot analysis. Type of test: cell-based. The essentials:
as §1

The target is the same in test [10]. Kind of test: Inhibition of HDAC in MEF assessed as increase in histone H3K18 acetylation at 6.1 uM after 24 hrs by Western blot analysis. It counts as cell-based. The essentials: as §1
The target is the same in test [11]. The test is described as follows: Inhibition of HDAC in MEF assessed as increase in histone H3 acetylation at 6.1 uM after 24 hrs by Western blot analysis. It counts as cell-based. The essentials:
as §1

The target is the same in test [12]. The test is described as follows: Inhibition of HDAC in MEF assessed as increase in histone H4K5 acetylation at 10 uM after 6 hrs by Western blot analysis. Type of test: cell-based. The procedure, abridged: as §1
The target is the same in test [13]. The test is described as follows: Inhibition of HDAC in MEF assessed as increase in histone H4 acetylation at 10 uM after 6 hrs by Western blot analysis. Type of test: cell-based. The procedure, abridged: as §1
The target of test [14] is Histone deacetylase (Homo sapiens) (UniProt Q13547+O15379+Q9UBN7+Q92769+Q9UQL6+Q8WUI4+Q9BY41+Q96DB2+P56524+Q9UKV0+Q969S8). Kind of test: Inhibition of HDAC (unknown origin) at 5 uM. It counts as protein assay.
In test [15] the test system is FL5.12. The test is described as follows: Cytotoxicity against mouse FL5.12 cells after 48 hrs by DAPI or propidium iodide staining-based flow cytometric analysis. It counts as functional, cell-based. The settings on record: FL5.12, 48 h. The essentials: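 FL5.12 (murine hematopoietic, IL-3-dependent) cells treated at 25,000/mL; viability read at 48 h by DAPI or propidium iodide dye exclusion on flow cytometry. IC50 fitted, reported with 95% confidence interval.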
(In general: In flow cytometry, cells or beads pass a laser one at a time.)

Test [16] has as its system FL5.12. The test is described as follows: Downregulation of CD98 expression in mouse FL5.12 cells at 2.5 uM after 3 hrs by DAPI staining-based FACS analysis relative to control. It counts as functional. The procedure, abridged: (§2)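 FL5.12 cells plated at 225-250,000/mL and treated 3 h. 150-200,000 cells stained in triplicate on ice for 30 min with PE-anti-mouse CD98, with PE rat IgG2a κ as isotype control. Read by flow cytometry, gated on viable cells (DAPI exclusion or scatter). Loss given as mean of at least 2 biological replicates.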

Test [17] concerns FL5.12. The test is described as follows: Downregulation of CD98 expression in mouse FL5.12 cells at 10 uM after 3 hrs by DAPI staining-based FACS analysis relative to control. Type of test: functional. The essentials:
as §2

For test [18], the system named is FL5.12. Kind of test: Cytotoxicity against mouse FL5.12 cells assessed as vacuole formation at 10 uM after 3 hrs by […]. It counts as functional, cell-based. The essentials:
(§3)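 FL5.12 cells treated at 200,000/mL for 3 h, then imaged at 100× by brightfield/DIC. At least 5 images per condition, at least 2 biological replicates. Two researchers scored each replicate independently: 0 no vacuoles, + some cells, ++ most cells with at least 1 vacuole, +++ all cells heavily vacuolated.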

The target in test [19] is Histone deacetylase 1 (Homo sapiens) (UniProt Q13547). The test is described as follows: Inhibition of human recombinant HDAC1 at 20 uM after 15 to 30 mins by COLOR DE LYS-based colorimetric method. The procedure, abridged:
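Recombinant HDAC1 or HeLa extract incubated with acetylated lysine substrate at 37°C for 15-30 min. Developer then added: 10-15 min at 37°C with absorbance at 405 nm (colorimetric kit), or 15 min at RT with fluorescence at ex 355/em 460 nm, corrected using ± trichostatin A.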

Test [20] concerns FL5.12. Kind of test: Cytotoxicity against mouse FL5.12 cells assessed as vacuole formation at 2.5 uM after 3 hrs by […]. It counts as functional, cell-based. The essentials:
as §3

As usually defined, the inhibition is the percentage by which the read-out fell short of the control. As usually defined, the IC50 is the concentration needed to halve the response being measured. A low value points to inhibition by little substance.

Sequence of Histone deacetylase 1 (Homo sapiens) (Q13547 whole entry): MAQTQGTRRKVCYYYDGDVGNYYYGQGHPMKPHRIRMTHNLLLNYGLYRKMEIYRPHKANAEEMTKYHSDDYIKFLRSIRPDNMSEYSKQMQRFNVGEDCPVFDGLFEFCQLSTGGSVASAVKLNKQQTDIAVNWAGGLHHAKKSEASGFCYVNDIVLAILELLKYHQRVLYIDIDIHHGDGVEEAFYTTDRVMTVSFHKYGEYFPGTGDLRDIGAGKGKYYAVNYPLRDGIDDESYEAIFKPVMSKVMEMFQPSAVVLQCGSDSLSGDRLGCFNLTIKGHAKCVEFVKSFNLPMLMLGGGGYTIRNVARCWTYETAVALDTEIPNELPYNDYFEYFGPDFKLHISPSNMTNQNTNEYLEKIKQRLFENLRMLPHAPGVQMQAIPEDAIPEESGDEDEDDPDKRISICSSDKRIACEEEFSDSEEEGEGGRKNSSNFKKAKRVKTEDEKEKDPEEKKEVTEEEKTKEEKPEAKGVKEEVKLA

In the case of `CCCCCCCCc1ccc(CCC(N)(CO)COP(=O)(O)O)cc1` (stereo not given), the inhibition entry in [1], in test [2], in test [3], in [4], in [5] and in test [6] was “inactive” throughout. The inhibition entry in [7], in test [8], in test [9], in [10], in test [11] and in test [12] was “inactive” throughout. The inhibition entry in test [13] was “inactive”. In test [14], this compound returned an inhibition of 60 to 75%.

In the test on FL5.12 [15], `CCCCCCCCc1ccc(C(=O)C[C@H]2C[C@H](CO)CN2)cc1.Cl` returned an IC50 of 2000 nM. The Activity came out at 44% with FL5.12 [16] and 60% in the test with FL5.12 [17]. Moreover, the outcome in the test with FL5.12 [18] and in the test on FL5.12 [20] was Active. In addition, the inhibition result in test [19] is “inactive”.
